# Published values of several laboratories.
# Compare with care: the assays were run in different laboratories.
SMILES,tested on,assay,test system,setting,endpoint,result
COCC1=N[C@@]2(O)[C@H](C(=O)N(C)OC)[C@@H](c3ccccc3)[C@]3(c4ccc(OC)cc4)Oc4cc(OC)cc(OC)c4[C@]23N1,Vero,"cell growth or viability, MTT",,24 h,CC50,> 20 µM
CNC(=O)c1ccc(-c2cnn3ccc(C(=O)N(C)c4ccc(Cl)c(C(=O)OC)c4)cc23)cc1,,,"female C57BL/6 mouse, plasma","oral, 1 mg/kg/day",Cmax,0.1 ng/mL
COc1ccsc1CNCC[C@@]1(c2ccccn2)CCOC2(CCCC2)C1,,,"human, plasma","intravenous, 3 mg, single dose, healthy volunteers, infusion",Vd,129 L
CNC(=O)c1ccc(-c2cnn3ccc(C(=O)N(C)c4ccc(Cl)c(C(=O)O)c4)cc23)cc1,,,"female C57BL/6 mouse, plasma","oral, 3 mg/kg/day",Cmax,1 ng/mL
NCCNC(=O)O[C@H]1CCC[C@@]2(C1)OOC1(O2)C2CC3CC(C2)CC1C3 (some centres unmarked),,,"male CD-1 mouse, plasma","oral, 10 mg/kg",Cmax,240 ng/mL
CC(O)(CS(=O)(=O)c1ccc(F)cc1)C(=O)Nc1ccc(C#N)c(C(F)(F)F)c1 (centres unmarked),Vero,"cell growth or viability, resazurin",,,CC50,> 100 µM
CC(C)(N)CNC(=O)O[C@H]1CCC[C@@]2(C1)OOC1(O2)C2CC3CC(C2)CC1C3 (some centres unmarked),,,"male CD-1 mouse, plasma","oral, 10 mg/kg",Cmax,191 ng/mL
COc1ccc([C@@]23Oc4cc(OC)cc(OC)c4[C@@]24N=C(C2CC2)N[C@@]4(O)[C@H](C(=O)N(C)OC)[C@H]3c2ccccc2)cc1,Vero,"cell growth or viability, MTT",,24 h,CC50,> 20 µM
